Bioassay records as filed in PubChem.
C8 TRAIL sens: sensitizes caspase-8 expressing cells to TRAIL; NB7+C8 cells + TRAIL, ATPlite viability luminescence; inhibition (viability loss, TRAIL sensitization), % at 10 µM; 360,000 tested, 1% active; AID 624354;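 active means compounds causing at least 50% loss of cell viability in the single-dose screen, relative to plate controls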
NF-kB expr up: raises NF-kB expression in human neuronal cells. NF-kB reporter expression; stronger effect = higher value. fold change at 12.5 µM. AID 1239. 190,000 tested, 1.6% active; in the data active means fold change above about 3.3
APP 5'UTR act: activates APP 5'UTR luciferase reporter; SH-SY5Y APP 5'UTR luciferase reporter, luminescence; zero percent = DMSO vehicle wells; activation, % at 2 µM; 190,000 tested, 1% active;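 active means activation above a set limit, based on mean plus 3 SD of controls, cut at about 140% in these data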
PPC-1+TRAIL kill: kills PPC-1 cancer cells in the presence of TRAIL | cell killing (% activity), % at 4 µM or 5 µM | 220,000 tested, 0.41% active | PPC-1 cells + TRAIL, ATPLite viability luminescence;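 active means cell killing above 50% in the first pass at 4 µM, then a duplicate retest at 5 µM averaging 50% or more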
FLuc inhib CS: Photinus pyralis luciferase inhibition counter-screen. ATPLite firefly luciferase biochemical luminescence, 10 min. 200,000 tested, 1.5% active. P08659. inhibition, % at 10 µM;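 active means inhibition above about 50% when tested at 10 µM, limit read from the data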
Target sequence (P08659 whole entry, looked up): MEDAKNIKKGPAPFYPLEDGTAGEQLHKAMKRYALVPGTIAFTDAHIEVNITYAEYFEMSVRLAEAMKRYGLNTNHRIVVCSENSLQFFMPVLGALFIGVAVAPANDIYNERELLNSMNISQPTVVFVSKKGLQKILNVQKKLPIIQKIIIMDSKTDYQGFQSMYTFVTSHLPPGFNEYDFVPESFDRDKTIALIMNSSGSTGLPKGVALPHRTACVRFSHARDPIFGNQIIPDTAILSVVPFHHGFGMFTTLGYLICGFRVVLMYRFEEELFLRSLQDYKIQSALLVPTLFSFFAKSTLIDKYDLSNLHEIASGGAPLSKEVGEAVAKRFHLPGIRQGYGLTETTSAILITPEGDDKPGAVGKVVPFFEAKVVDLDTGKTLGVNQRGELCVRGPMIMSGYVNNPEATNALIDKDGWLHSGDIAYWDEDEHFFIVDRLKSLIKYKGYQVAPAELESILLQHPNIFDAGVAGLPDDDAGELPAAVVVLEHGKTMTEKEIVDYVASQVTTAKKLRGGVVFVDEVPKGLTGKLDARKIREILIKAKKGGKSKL
FLuc act counter: firefly luciferase counter-screen for stimulation assays; P08659; ATPlite luciferase biochemical, luminescence, 10 min; 0 = ATP-free wells, 1 = DMSO control; activation factor at 10 µM; 200,000 tested, under 10 active; AID 1027;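 active means luciferase activation factor, scaled between plate controls, of at least 2 with compound at 10 µM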
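Material: Luciferase/luciferin reagent mix | Doses: Test compounds dosed from 2 mM stocks in 100% DMSO | Timing: 10 min incubation after luciferase reagent addition, room temperature | Measured by: Luminescence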
Hits are given with their value; – = inactive; · = no result given; ! = repeats disagree. Sampled rows, rich in hits. Any-hit rate of the full collection: about 2.2%.

SMILES	C8 TRAIL sens	NF-kB expr up	APP 5'UTR act	PPC-1+TRAIL kill	FLuc inhib CS	FLuc act counter
CC(=O)Nc1cccc(-c2csc(Nc3cc(C)ccn3)n2)c1	–	–	138.4	–	–	–
COc1ccc2nc3cc(Cl)ccc3c(Nc3cc(CN4CCCC4)c(O)c(CN4CCCC4)c3)c2n1	79	·	·	·	·	·
CCN(CC)c1ccc(/C=N/Nc2nc(C)cc(=O)[nH]2)c(O)c1	–	–	–	57.7	–	–
Cc1ccc(NC(=O)c2ccccc2F)nc1	–	–	–	–	52	–
COc1ccc(NC(=O)Nc2cccs2)cc1Cl	–	–	–	–	57.9	–
Cc1nc(NC(=O)COC(=O)c2cccs2)c(Cl)cc1Cl	–	·	·	·	·	·
Cc1cccc(NC(=O)CNC(=O)c2ccc(S(=O)(=O)NCc3ccco3)cc2)c1C	–	·	·	·	·	·
O=C1C=CC(=O)N1	–	·	·	·	·	·
CC1=C(/C=C/C(C)=C/C=C/C(C)=C/C(=O)Nc2ccc(O)cc2)C(C)(C)CCC1	80	·	·	·	·	·
Cn1c(NC(=S)Nc2ccccc2)nc2ccccc21	–	–	160	–	–	–
COC(=O)c1ccc(COc2cc(O)c3c(c2)OC(C)(C)CC3=O)cc1	–	–	–	–	–	–
COc1ccc2c(c1)CCc1c(C(=O)NC3CCCCC3)noc1-2	–	–	145.2	–	–	–
CCN(CC)CCC12CC(C)OC1=Nc1ccccc1NC2=O (stereo unspecified)	–	·	·	·	·	·
Cc1ccccc1C(c1ncccc1C)N(C)C(=O)C1CCN(CCOc2ccc(Cl)cc2Cl)CC1 (stereo unspecified)	–	·	·	·	·	·
COc1ccc(C(=O)O/N=C(\N)c2ccc(OC)c(OC)c2)c(OC)c1	–	·	·	·	·	·
O=C(Nc1ccccc1C(=O)Nc1ccc(Br)cn1)c1ccccc1Cl	–	·	·	·	·	·
OC(c1ccc(F)c(F)c1)c1ncc(-c2cccc(F)c2)[nH]1 (stereo unspecified)	–	·	·	·	·	·
O=C1C(N2CCOCC2)=C(n2nnc3ccccc32)C(=O)c2ccccc21	94	–	–	–	–	–
Cc1cccn2cc(-c3ccc(Cl)cc3)nc12	–	9.6	254	–	63	–
CCCc1ccc(-c2ccc(F)c(N)c2)nc1	69	4.2	140	–	90	–
COCCn1c(SCC(=O)NN2C(=O)NC(C)(c3ccccc3)C2=O)nnc1-c1ccncc1 (stereo unspecified)	–	·	·	·	·	·
CC(C)(CO)NC(=O)c1ccc2c(c1)C(=O)c1ccccc1-2	–	·	·	·	·	·
O=C(NC1CCCCC1)c1csnn1	–	·	·	·	·	·
CCCCc1ccc(-c2ccc(Br)cc2)nc1	–	6	–	–	–	–
C[C@@H]1CN([C@H](C)CO)S(=O)(=O)c2ccc(C#CCN(C)C)cc2O[C@@H]1CN(C)Cc1ccccc1F	–	·	·	·	·	·
SMILES	C8 TRAIL sens	NF-kB expr up	APP 5'UTR act	PPC-1+TRAIL kill	FLuc inhib CS	FLuc act counter
COc1ccc(C(=O)Nc2ccc(N3CCN(C(=O)c4ccccc4C)CC3)cc2)cc1	–	·	·	·	·	·
COc1cccc(C=NNc2nnc(NN=Cc3cccc(OC)c3OC)c3ccccc23)c1OC	80	·	·	·	·	·
O=C(N/N=C/c1ccc(N2CCOCC2)cc1)c1cccs1	–	–	–	–	52.3	–
COc1ccccc1NC(=O)C(=O)N/N=C(\C)CC(=O)Nc1ccccc1C(F)(F)F	–	·	·	·	·	·
C/C(=N/OCc1ccc(Br)cc1)c1ccccn1	–	3.97	197.1	–	–	–
CC(=O)Nc1ccc2c(c1)C(=O)c1ccc(Cl)cc1-2	–	·	·	·	·	·
CC(C)Oc1cccc(C(=O)Nc2ccc(Br)cc2F)c1	–	6.1	139	–	–	–
S=C1Cc2ccccc2N1	59.8	·	·	–	·	·
CCCCCc1cc(=O)oc2c(C(CCN3CCCCC3)c3cc(OC)c(OC)c(OC)c3)c(OC)cc(OC)c12 (stereo unspecified)	66.5	·	·	–	·	·
Cc1ccc(C(=O)O/N=C(\N)c2ccccn2)cc1	94.8	·	·	·	·	·
N#Cc1c(NC(=O)c2ccccc2)sc2c1CCC2	–	3.8	–	–	–	–
Cc1ccc(-c2nc3ccccn3c2C=O)cc1	–	–	–	–	50.2	–
COc1ccc(NC(=O)CCC(=O)c2cccs2)cc1Cl	–	·	·	·	·	·
